High-throughput results from PubChem.
This is a sample that favours compounds with a hit; in the whole collection about 1.1% have one here.
SKN-1 inh – suppressors of acrylamide-induced Pgst-4::GFP reporter in worms, primary screen, SKN-1 inhibitor project, whole organism, uHTS, GFP/RFP fluorescence ratio, strain VP596; AID 624304, 2012; C. elegans VP596 Pgst-4::GFP/RFP ratio, 24 h; inhibition, % at 21.8 µM; 360,000 tested, 0.49% active;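 active = interference check ratio from 0.5 to 1.5 plus GFP to RFP signal ratio inhibition reaching or exceeding a fixed threshold, cut at about 30% in these data, passing the limit was not always enough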
A1 inh – caspase 3/7 activation in MEF A1-2A-BIM cells, primary screen, A1 inhibitor project, cell-based, luminescence, HTS | caspase activation, % (no concentration beside the values) | AID 2462, 2010 | Caspase-Glo 3/7 luminescence, 3 h; percent of clofoctol response, vehicle zero | 330,000 tested, 0.066% active;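 active = over half of replicate activation scores above 10%, or exactly half above 10 with the replicate mean above 10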
MT1-MMP act inh – blockers of MT1-MMP proenzyme processing, primary screen, HT1080 RFP-PRO-GFP cells, GFP/RFP fluorescence; Matrix metalloproteinase-14 (Homo sapiens), P50281; GFP/RFP ratio fluorescence, overnight; percent of plate control window, DMSO zero; GFP/RFP ratio change, % at 20 µM; 360,000 tested, 0.061% active; AID 651647, 2012;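 active = GFP/RFP ratio change of at least 30% with cell ATP level not reduced by more than half and red fluorescence within 50% of control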
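Assay system – RFP-PRO-GFP reporter HT1080 cells · Compound dosing – single dose of 20 µM compound, 1% DMSO final · Incubation – overnight compound exposure at 37 °C · Measure – GFP/RFP fluorescence ratio · Benchmarks – DMSO wells and RFP-L50D-GFP cells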
Tb MetRS inh – T. brucei MetRS inhibitors, primary screen, biochemical, luminescence | methionyl-tRNA synthetase (Trypanosoma brucei brucei) | purified T. brucei MetRS, ATP depletion, Kinase-Glo luminescence | inhibition, % at 11.9 µM | 360,000 tested, 0.4% active | AID 624268, 2012;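 active = inhibition above a per-plate cutoff of the control wells' mean inhibition plus 3 SD, cut at about 5.5% in these data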;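 also: 0% = DMSO wells median and 100% = median of wells with control inhibitor compound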
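technique = Kinase-Glo luminescence, ATP depletion format | system = purified MetRS (methionyl-tRNA synthetase) enzyme from Trypanosoma brucei | timing = 15 min preincubation, 2 h reaction, all 25 °C | evaluation = percent inhibition versus plate control medians | dosing = single dose, 11.9 µM final nominal, 0.9% final DMSO | also added = substrates ATP, L-methionine and bulk Escherichia coli tRNA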
GC-A act – GC-A stimulated cGMP production enhancers – HEK293 GC-A cells, cGMP TR-FRET, EC30 ANP, primary screen. Atrial natriuretic peptide receptor 1 (Homo sapiens), P16066. 0% at EC30 ANP, 100% saturating ANP. AID 1671463, 2021. 370,000 tested, 0.14% active. activation, % at 10 µM; in the data active = activation above about 40%
Target sequence (P16066 whole entry, looked up): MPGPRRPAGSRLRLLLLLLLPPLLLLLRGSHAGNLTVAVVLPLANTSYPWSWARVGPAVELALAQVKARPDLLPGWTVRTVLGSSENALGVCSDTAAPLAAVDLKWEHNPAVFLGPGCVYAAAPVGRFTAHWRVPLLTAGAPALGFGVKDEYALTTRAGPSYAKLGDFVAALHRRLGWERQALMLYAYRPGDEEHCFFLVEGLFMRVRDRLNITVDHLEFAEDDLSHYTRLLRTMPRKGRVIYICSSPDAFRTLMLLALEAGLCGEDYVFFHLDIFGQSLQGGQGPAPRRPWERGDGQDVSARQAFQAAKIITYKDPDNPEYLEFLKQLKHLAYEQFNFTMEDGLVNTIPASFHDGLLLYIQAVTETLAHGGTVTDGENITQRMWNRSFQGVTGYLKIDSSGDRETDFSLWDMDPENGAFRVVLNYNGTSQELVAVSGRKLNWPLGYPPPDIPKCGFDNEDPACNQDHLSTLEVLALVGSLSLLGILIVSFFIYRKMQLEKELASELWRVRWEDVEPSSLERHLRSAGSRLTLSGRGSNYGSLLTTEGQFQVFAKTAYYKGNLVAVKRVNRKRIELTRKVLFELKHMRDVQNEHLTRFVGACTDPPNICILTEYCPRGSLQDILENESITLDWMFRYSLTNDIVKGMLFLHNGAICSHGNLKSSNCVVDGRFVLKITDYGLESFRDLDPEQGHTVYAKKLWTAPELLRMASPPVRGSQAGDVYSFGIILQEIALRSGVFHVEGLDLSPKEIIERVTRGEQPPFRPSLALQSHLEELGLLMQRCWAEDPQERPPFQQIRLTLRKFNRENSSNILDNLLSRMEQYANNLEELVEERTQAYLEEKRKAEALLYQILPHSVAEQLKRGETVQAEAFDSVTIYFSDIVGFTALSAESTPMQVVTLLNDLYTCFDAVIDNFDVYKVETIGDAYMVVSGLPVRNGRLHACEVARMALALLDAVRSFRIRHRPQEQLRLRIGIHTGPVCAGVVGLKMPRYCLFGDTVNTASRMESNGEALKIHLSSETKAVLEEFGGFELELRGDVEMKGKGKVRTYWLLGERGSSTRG
NPR2 activator – human GC-B receptor activators, primary screen, HEK293 GC-B cells, cGMP TR-FRET, EC30 CNP; 370,000 tested, 0.11% active; activation, % at 10 µM; 0% at EC30 CNP, 100% saturating CNP;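 active = activation at 10 µM reaching about 35% in either raw or pattern-adjusted values, limit read from the data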
Tb MetRS conf – T. brucei MetRS inhibitors, confirmation, biochemical, luminescence. shares compounds with Tb MetRS inh. T. brucei MetRS enzyme, luminescence (ATP depletion). inhibition, % at 11.9 µM. 1,400 tested, 93% active. AID 624412, 2012; in the data active = inhibition above about 7%
Jurkat cytotox – Jurkat T cell cytotoxicity, cytotoxicity control for T. brucei MetRS inhibitor project, luminescence, high throughput; Jurkat cells viability, ATP luminescence; shares compounds with Tb MetRS inh; 1,400 tested, 12% active; inhibition, % at 8.3 µM; in the data active = inhibition above about 15%;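 also: 0% = vehicle and 100% = reference inhibitor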
TbMetRS FP orth – T. brucei MetRS inhibitors, orthogonal assay for T. brucei MetRS inhibitor project, biochemical, fluorescence polarization | AID 651607, 2012 | 1,400 tested, 44% active | purified T. brucei MetRS | inhibition, % at 11.9 µM | shares compounds with Tb MetRS inh; in the data active = inhibition above about 17%;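 also: 0% = vehicle wells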
Numbers without * were called inactive; . = not tested or not shown.

SMILES | SKN-1 inh | A1 inh | MT1-MMP act inh | Tb MetRS inh | GC-A act | NPR2 activator | Tb MetRS conf | Jurkat cytotox | TbMetRS FP orth
FC(F)(F)c1ccccc1Cn1ccc2ccc(-c3ccc4ccn(Cc5ccccc5)c4c3)cc21 | . | . | . | . | 1.8 | 0.5 | . | . | .
Nc1c(NC(=O)CC[n+]2ccccc2)cccc1[N+](=O)[O-] | 2.6 | 0.4 | -1.1 | 11.2* | 1.0 | -0.2 | 18.4* | -3.7 | 2.1
O=C(Cn1c(=O)c2cccn2c2cccnc21)NCCCN1CCN(c2ccccc2)CC1 | . | . | . | . | 0.0 | -7.0 | . | . | .
O=C(CN1CCN(CCC(=O)Nc2ccccc2F)CC1)Nc1ccc(F)cc1 | 1.5 | -0.9 | -1.5 | -1.8 | 10.7 | -1.1 | . | . | .
Cc1cc(Cl)ccc1OCC(=O)NCC(=O)N/N=C/c1ccco1 | -1.6 | -0.3 | 4.8 | 6.8* | 0.0 | -2.1 | 70.9* | 6.9 | 19.7*
NCCCn1c(C(=O)c2cc(Cl)c(N)c(Cl)c2)c2ccc(C(F)(F)F)cc2[n+]1[O-] | 1.8 | 1.2 | 4.1 | -0.1 | -7.6 | -8.5 | . | . | .
O=C(NCc1nc2ccccc2[nH]1)C1=C[C@@H](c2ccc(Br)cc2)C[C@@H](OCc2ccc(CO)cc2)O1 | 0.0 | -0.1 | 7.8 | 78.6* | -3.6 | 1.2 | 101.4* | 3.9 | 84.1*
N#Cc1c(N)n(-c2ccc(N)cc2)c2nc3ccccc3nc12 | -2.0 | 0.1 | 3.7 | -0.7 | -3.6 | -6.9 | . | . | .
O=C(CSc1nnc(-c2ccc(Cl)cc2)n1-c1ccccc1)NN=Cc1c[nH]c2ccccc12 | . | . | . | . | -14.0 | -6.3 | . | . | .
Cc1ccnc(NC(=S)N2CC3CN(c4cccc(C(F)(F)F)c4)CC3C2)c1 (stereo not drawn) | . | . | . | . | -5.8 | 0.0 | . | . | .
Cc1ccc2c(c1)c1nnc(SCC(=O)Nc3cccc(Cl)c3C)nc1n2CC(=O)O | 10.9 | 0.4 | -0.4 | 22.6* | -1.0 | 0.9 | 64.6* | -7.0 | 32.7*
O=C(COCc1ccccc1)N1CC[C@H]2[C@H](CCCN2Cc2ccccc2)C1 | . | . | . | . | 2.5 | -0.3 | . | . | .
CC(=O)c1sc(-c2ccc(Cl)cc2)nc1C | 2.5 | -4.5 | -0.8 | -0.2 | . | . | . | . | .
COc1ccccc1C(=O)NC1CCCCN(Cc2ccc(OC(F)(F)F)cc2)C1=O (stereo not drawn) | . | . | . | . | -7.4 | -0.9 | . | . | .
Cc1cc(/C=C(/C#N)c2nc3ccccc3[nH]2)c(C)n1-c1cc(C(=O)O)cc(C(=O)O)c1 | 10.2 | . | -36.9 | 5.8* | 1.5 | 2.2 | 37.3* | -3.0 | 11.5
CCN1C(=O)C(CC(=O)Nc2ccc(Br)cc2)N(CCCc2ccccc2)C1=S (stereo not drawn) | -2.4 | 0.2 | -2.3 | 65.7* | -3.7 | -1.8 | 77.1* | 8.4 | 62.2*
C=CCOc1c(Br)cc(C2C3=C(CCCC3=O)N(C)C3=C2C(=O)CCC3)cc1OCC | 1.0 | 0.0 | 3.3 | 9.5* | 3.8 | 1.8 | 15.7* | -6.8 | 10.4
OC(c1cc(Cl)cc(Cl)c1)c1ncc(-c2ccccc2F)[nH]1 (stereo not drawn) | 11.1 | . | 4.8 | 29.5* | -2.4 | -7.7 | 67.4* | 4.8 | 43.4*
COc1ccc(/C=N/n2c(=O)[nH]c3c([nH]c4ccc(Br)cc43)c2=O)cc1CN1CCOCC1 | 37.5* | 0.9 | 4.9 | 6.2* | 14.4 | 5.3 | 13.9* | 10.6 | 8.8
FC(F)(F)c1cccc(CNC(=S)Nc2ccccc2)c1 | 7.7 | 2.4 | 1.6 | 15.3* | 0.6 | -2.9 | 29.4* | 0.8 | 9.4
O=C(Nc1ccc(Br)cc1)c1cccc(-n2cnnn2)c1 | -2.3 | 1.2 | 6.3 | 6.5* | -2.7 | -2.3 | 13.4* | 1.6 | 5.6
COCCCNC(=O)C[C@H]1C[C@@]2(C(=O)OC)C(=C[C@H](C(C)(C)C)O[C@@H]2C)N(Cc2cccc3ccccc23)C1=O | . | . | . | . | -5.7 | -8.9 | . | . | .
C=CCNC(=O)CN(C(=O)Cc1ccc(Cl)nc1)c1cccc(Br)c1 | . | . | . | . | -12.8 | -5.4 | . | . | .
O=C(NCc1cc(Cl)cc(Cl)c1)c1ccc2sc([C@@H]3O[C@H](CO)[C@H](O)[C@H](O)[C@H]3O)nc2c1 | -1.8 | . | 1.3 | 17.7* | 0.5 | -2.1 | 51.0* | -3.2 | 27.0*
COc1ccc(/C=N/n2c(=O)[nH]c3c([nH]c4ccc(Cl)cc43)c2=O)cc1CN1CCCCC1 | 4.4 | -0.5 | 1.4 | 4.1 | 1.0 | 1.4 | . | . | .
SMILES | SKN-1 inh | A1 inh | MT1-MMP act inh | Tb MetRS inh | GC-A act | NPR2 activator | Tb MetRS conf | Jurkat cytotox | TbMetRS FP orth
COC(=O)c1sc(-c2ccc(C(C)(C)C)cc2)cc1NC(=O)CCC(=O)O | 10.8 | -0.3 | 1.0 | 2.2 | 15.1 | -8.8 | . | . | .
Cc1ccc2[nH]c(=O)c(CN(Cc3ccccc3)C(=S)NCCCN(C)C)cc2c1 | -3.9 | 1.1 | -3.3 | 7.0* | -17.9 | -12.8 | 17.2* | 17.1* | 10.2
COc1ccccc1-c1cnc(C(O)c2ccccc2)[nH]1 (stereo not drawn) | 2.9 | . | 1.1 | 0.4 | 2.1 | -4.5 | . | . | .
COC(=O)[C@]12C[C@H](CC(=O)N3CCOCC3)C(=O)N(Cc3cccc4ccccc34)C1=C[C@H](C(C)C)O[C@@H]2C1CC1 | . | . | . | . | -31.4 | -18.1 | . | . | .
CC(C)CN1CN2Cc3ccccc3C2CS1(=O)=O (stereo not drawn) | . | . | . | . | 2.3 | 4.1 | . | . | .
CS(=O)(=O)n1nc(-c2ccc(Cl)cc2)nc1SCc1ccccc1 | 18.6 | -0.6 | -2.3 | 6.7* | -0.7 | -3.6 | 3.7 | 3.7 | 7.2
O=C(COc1ccc(F)cc1Cl)Nc1nnc(-c2ccc(F)c(F)c2)o1 | . | . | . | . | 1.8 | -0.6 | . | . | .
O=C(NC1CCCCN(Cc2cccc(F)c2)C1=O)c1ccc(-c2ccccc2)cc1 (stereo not drawn) | . | . | . | . | 1.0 | 0.8 | . | . | .
